Data from ChEMBL document CHEMBL4513216, “Probing the Open Global Health Chemical Diversity Library for Multistage-Active Starting Points for Next-Generation Antimalarials” (ACS Infect Dis, 2020).

Assay: Toxicity liver stage against HepG2, at 10uM
Type: cell-based
Design: test concentration 10 uM, cell line HepG2-A16-CD81EGFP
Conditions: human, HepG2-A16-CD81EGFP cells; read-out: INHIBITION
In short: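 Uninfected HepG2-A16-CD81EGFP cells, 3 × 10^3 per well, 1536-well, plated on prespotted compound at 10 μM final, parasite-free screening media added to match infected plates; puromycin 10 μM positive, DMSO 0.5% negative; run in parallel with 48 h PbLuc assay at 37 °C, 5% CO2; viability by CellTiter-Glo luminescence, normalized to controls.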

Compound | cytotoxicity at 10 µM [%]
Cc1noc([C@@H]2C[C@H](NC(=O)Nc3cccc(F)c3)CN2C)n1 | -2.17
CCn1c(=O)nc(N)c2c(-c3ccc(OC)cc3)csc21 | -32.8
COCCn1ccc2c(C(=O)NCC3CCCO3)cccc21 (stereo unspecified) | 1.53
CCCS(=O)(=O)c1ccc(N2CCC(Cc3ccccc3)CC2)nn1 | -7.91
COc1ccc(S(=O)(=O)NCCCc2ccc(N(C)C)cc2)cc1F | -2.59
COc1ccccc1C(=O)N1CC2(COC(C)(C)OC2)C1 | -6.4
O=c1c2cnc(N3CCCC3)nc2ccn1-c1cccc(C(F)(F)F)c1 | 16.9
O=C(CCc1nc2cccnc2[nH]1)NCc1cccnc1 | 7.72
Cc1oncc1C(=O)N1CCC2(C1)CN(c1cccnc1)C(=O)CN2C (stereo unspecified) | -5.26
Cc1ccc(-c2noc(C3CCN3C(=O)c3ccn(C)n3)n2)s1 (stereo unspecified) | 3.56
CS(=O)(=O)N1CCCCCC1c1cc(-c2ccc(F)cc2)no1 (stereo unspecified) | 2.97
CN1C[C@@H](C(=O)NC2CCCC2)[C@@]2(COc3ccc(F)cc3C2=O)C1 | 2.1
Cc1cnc(-c2nc(C3CCN(Cc4ccccc4O)CC3)no2)cn1 | 3.66
CCN1CCC(N2CCC(c3nc(C)cc(C)n3)C2)CC1 (stereo unspecified) | 5.15
CC(=O)N1CCC(c2cncc(N3CCC(O)C3)n2)CC1 (stereo unspecified) | 5.57
CN(C)S(=O)(=O)N1CCCC(C)(c2ncc(C(N)=O)s2)C1 (stereo unspecified) | -2.36
Cn1cc(CN2CCOC(c3cccc(-c4cccc(F)c4)n3)C2)cn1 (stereo unspecified) | -11.1
Oc1cc(-c2cccs2)nc(C2CCCN(CC3=CCCOC3)C2)n1 (stereo unspecified) | -5.56
Cc1cc(C)cc(NCCC(=O)NCc2cccnc2N(C)C)c1 | -0.211
Cc1nnc(CN2CCCC2c2ccc3c(c2)OCCO3)n1C (stereo unspecified) | -0.379
CC(C)N1CCC(NC(=O)c2cn(-c3ccc(F)cc3)nn2)C1 (stereo unspecified) | -5.05

Compound | cytotoxicity at 10 µM [%]
CC(C)(C)NC(=O)COc1ccc(Oc2ccccn2)cc1 | 7.32
CN(C)CCOc1ccc(CNC(=O)c2cccc3[nH]ncc23)cc1 | 7.99
CC(C)c1n[nH]c(C2CN(Cc3ncc[nH]3)CCO2)n1 (stereo unspecified) | 1.95
Cc1noc(C)c1CN(C)C(=O)NCCOc1ccc(F)cc1F | -0.0414
COC(C)c1nc(CN2CCNCC2)cs1 (stereo unspecified) | 4.68
COCCNC(=O)CN(C)CCn1nc2ccccn2c1=O | -156
CC(c1nc(C(C)(C)C)no1)N1CCN(c2ccc(C#N)cn2)CC1 (stereo unspecified) | 3.84
CC(C)S(=O)(=O)NCC1CCCN(C(=O)c2ccc(F)cc2)C1 (stereo unspecified) | 4.68
COC(=O)NCCC(=O)NCC1(c2cccc(Cl)c2)CC1 | -4.31
COc1ccc(C)cc1CN(Cc1ncc(C)o1)C1CCN(C)C1 (stereo unspecified) | -0.76
CS(=O)(=O)Cc1ccc(NC(=O)c2cccnc2)cc1F | -1.53
CC(C)N(CC(N)=O)C(=O)CCC(=O)c1ccc(F)cc1F | 0.529
O=C(NCCCc1nc(=O)[nH][nH]1)Nc1ccc(Cl)cc1 | -54.9
COCCC(=O)Nc1nccn1Cc1ccc(Br)cc1 | -47.2
Cc1ccc(C(=O)N(C)CCNS(C)(=O)=O)cc1Br | -45.8
CNC(=O)[C@H]1C[C@@H]2CN(C(=O)c3cnc(C)cn3)C[C@@H]2N1C | -108
CCN1CCc2nc(N3CCOCC3)nc(NC(C)C)c2C1 | -112
O=C(O)CCc1cn(C2CCN(c3ncccc3Cl)CC2)nn1 | -49.3
Cc1[nH]c(-c2ccccc2)nc1C(=O)N1CC[C@H](CO)[C@@H](O)C1 | 76.5
Cc1ccc(CN2CCCC(c3nnc(CN4CCCCC4)n3C)C2)s1 (stereo unspecified) | -2.46
Cc1oc(-c2ccoc2)nc1CN1CCCCC1CCn1cccn1 (stereo unspecified) | -3.65

Compound | cytotoxicity at 10 µM [%]
CCC[C@H]1CN(S(C)(=O)=O)C[C@@H]1NC(=O)c1ccc(COC)cc1 | 1.1
CCNC(=O)[C@@H]1C[C@@H](N)CN1Cc1ccc(-c2ccccc2C#N)o1 | -50.1
CN(C)C(C(=O)N1CCC(C#N)CC1)c1ccccc1F (stereo unspecified) | -3.59
CN1CCC(N(C)CCC(=O)N2CCC(OCc3ccccc3)CC2)C1 (stereo unspecified) | -6.35
CC(C)c1nnc(CN2CCCC3(CC2)CN(C)C(=O)O3)o1 (stereo unspecified) | -1.52
Cc1cc(-c2cc(C3CCOC3)c(C#N)c(N)n2)ccc1Cl (stereo unspecified) | -0.611
CC(C)(C)c1cc(CN2CCOC(CCc3ccccc3)C2)n[nH]1 (stereo unspecified) | -5.34
c1ccc2c(c1)nnn2CCCNC1CCOC2(CCOCC2)C1 (stereo unspecified) | -4.66
O=S1(=O)COCCN1CCCOc1ccc(F)cc1 | 3.57
CN(C)Cc1nnc(C2CCCN(c3ncccc3F)C2)n1C (stereo unspecified) | 7.36
CC(C)=CCN1CCN(Cc2nccn2C)[C@H]2CS(=O)(=O)C[C@H]21 | -2.76
COCCOC1CCN(C(C(=O)O)c2ccc(F)c(Cl)c2)CC1 (stereo unspecified) | 9.84
COc1ccc(-c2n[nH]cc2CN(C)Cc2nnc(C)o2)c(F)c1 | -3.01
COc1ccc([C@@H]2CN(Cc3cccnc3N)C[C@H]2NC(C)=O)cc1 | 0.0652
CNC(=O)C(C)(C)NC(=O)c1cc(OCC2CCC2)cc(C(=O)OC)c1 | -8.97
Fc1ccc(-c2nc(CNC3CCc4ncnn4C3)co2)cc1 (stereo unspecified) | -4.2
CC(C)c1nc(CN2CCCCC2Cn2cncn2)cs1 (stereo unspecified) | -5.06
Cc1ccc(C(=O)Nc2nc(C)no2)cc1 | -1.81
CC(C)c1nn(C)c(N(C)C)c1CNCc1ccc(CO)c(F)c1 | -5.4
CNC(=O)NC(=O)CCN1CCN(c2ccc(C(=O)OC)cc2)CC1C (stereo unspecified) | -17.8
Cc1ccc(C(=O)N2CCCC(n3cccn3)C2)cc1S(C)(=O)=O (stereo unspecified) | -4.63

Compound | cytotoxicity at 10 µM [%]
Cn1cc(Cl)cc1C(=O)N1CCN(CCc2cccs2)CC1 | -11.8
O=C(CCc1cccc(F)c1F)N1CCCC(n2cncn2)C1 (stereo unspecified) | -20.2
Cc1ccccc1C(=O)NCc1ccnc(N(C)C)c1 | -8.84
CN(Cc1coc(-c2ccccc2)n1)C1CCCN(c2cccnn2)C1 (stereo unspecified) | -14
CCc1cnc(CNc2ccc(C(=O)N3CCCC(C)C3)cc2C)o1 (stereo unspecified) | -3.58
Cc1noc(CN2CCN(Cc3cccs3)CC2)n1 | -6.23
COc1cc(CN(C(=O)Nc2cccnc2OC)C2CC2)ccc1O | -2.14
COCc1nc(C(=O)N2CCCCC2Cn2cccn2)cs1 (stereo unspecified) | -19.1
Cc1[nH]ncc1C(=O)N1CCCC(c2cc(C(F)(F)F)[nH]n2)C1 (stereo unspecified) | -7.2
Cn1cnc(S(=O)(=O)NCCCN2CCCCCC2)c1Cl | -9.53
CN1CCOC(CNC(=O)Cc2ccccc2F)C1 (stereo unspecified) | -3.87
CS(=O)(=O)c1ccc(NC(=O)NCc2ccc3c(c2)CCC3)cn1 | -4.92
CC(C)(C)c1n[nH]c(C2CN(C(=O)CCc3cscn3)CCO2)n1 (stereo unspecified) | -17.3
CC1CCCCN1C(=O)CN1CCN(c2ccc3nncn3n2)CC1 (stereo unspecified) | 1.48
CCN(CC)C(=O)CN1CCc2nc(C3CCNCC3)nc(NC)c2C1 | -5.46
COc1ccc(-c2cc(C3CCNCC3)ccn2)cc1 | 0.288
Cc1ccc(CN2CC[C@H]3OCC[C@@H](C(=O)NC4CC4)[C@@H]3C2)o1 | 5.81
CNC(=O)[C@@]12CCO[C@@H]1CCN(S(=O)(=O)c1cccnc1)C2 | -3.3
